Assay results reported in ChEMBL document CHEMBL4308847, “Discovery, Structure-Activity Relationship, and Biological Characterization of a Novel Series of 6-((1 H-Pyrazolo[4,3- b]pyridin-3-yl)amino)-benzo[ d]isothiazole-3-carboxamides as Positive Allosteric Modulators of the Metabotropic Glutamate Receptor 4 (mGlu4)” (J Med Chem, 2018).
Activity calls are given as the source filed them. No cut-off for these calls is given here.

Experiments:
[1] = Drug uptake in rat brain administered as iv cassette dose; type: ADME, organism-based; conditions: in vivo
How it was run: (§1)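 Cassette dosing in male Sprague-Dawley rats (~300 g, n = 1 per experiment), with carotid artery and jugular vein catheters. Animals acclimated about one week with food and water ad libitum. Plasma (ng/mL) and brain (ng/g) levels were measured and Kp calculated.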

[2] = Brain to plasma partition coefficient, Kp of the compound in rat administered as iv cassette dose; type: ADME, organism-based; how it was run: as §1
[3] = Clearance in rat administered as iv cassette dose; type: ADME, organism-based; conditions: in vivo
How it was run: (§2)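 IV cassette in male Sprague-Dawley rats (~300 g, n = 1 per experiment), cannulated in carotid artery and jugular vein and acclimated about one week. Plasma clearance, Vss, t1/2 and MRT were derived.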

[4] = target: Metabotropic glutamate receptor 4 (Rattus norvegicus) (UniProt P31423); assay: Positive allosteric modulation of rat mGlu4 receptor expressed in HEK cells co-expressing GIRK1/2 assessed as increase in glutamate-induced thallium flux preincubated for 140 secs followed by glutamate addition and measured after 2.5 mins by FluoZin-2-AM dye based fluorescence assay relative to control; type: cell-based
Metabotropic glutamate receptor 4 (Rattus norvegicus), sequence (P31423 whole entry): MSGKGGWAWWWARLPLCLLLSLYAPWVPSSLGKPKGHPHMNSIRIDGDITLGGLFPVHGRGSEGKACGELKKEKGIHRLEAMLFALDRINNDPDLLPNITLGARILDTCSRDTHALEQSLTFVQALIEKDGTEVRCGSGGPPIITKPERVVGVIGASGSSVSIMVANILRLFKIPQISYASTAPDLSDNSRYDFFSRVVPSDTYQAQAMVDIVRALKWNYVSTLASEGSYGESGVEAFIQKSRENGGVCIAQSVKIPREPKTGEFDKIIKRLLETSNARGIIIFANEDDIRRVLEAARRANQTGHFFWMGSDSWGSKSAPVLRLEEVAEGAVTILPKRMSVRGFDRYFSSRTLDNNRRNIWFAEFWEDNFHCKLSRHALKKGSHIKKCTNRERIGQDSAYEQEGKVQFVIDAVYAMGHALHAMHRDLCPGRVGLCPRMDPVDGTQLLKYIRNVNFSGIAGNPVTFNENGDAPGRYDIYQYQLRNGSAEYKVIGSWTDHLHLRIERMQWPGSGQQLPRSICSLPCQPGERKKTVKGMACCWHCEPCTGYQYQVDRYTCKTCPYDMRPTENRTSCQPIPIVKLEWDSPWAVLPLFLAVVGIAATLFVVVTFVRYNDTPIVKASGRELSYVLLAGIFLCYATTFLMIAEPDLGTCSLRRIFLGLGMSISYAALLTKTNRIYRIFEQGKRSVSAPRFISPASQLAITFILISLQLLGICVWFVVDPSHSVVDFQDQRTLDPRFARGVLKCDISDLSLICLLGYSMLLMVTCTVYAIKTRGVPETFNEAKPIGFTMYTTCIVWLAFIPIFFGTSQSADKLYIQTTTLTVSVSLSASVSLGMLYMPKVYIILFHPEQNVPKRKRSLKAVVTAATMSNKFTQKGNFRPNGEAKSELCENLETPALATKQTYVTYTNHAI
How it was run: (§3)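 HEK cells co-expressing rat mGlu4 and GIRK1/2 were loaded for 1 h at room temperature with FluoZin-2 AM (330 nM final) in HBSS/20 mM HEPES pH 7.4. Compound was incubated 140 s, then thallium buffer with or without agonist was added. Reading continued for 2.5 min at room temperature. Potency was fitted by four-parameter logistic.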

[5] = Intrinsic clearance in rat liver microsomes at 1 uM preincubated for 5 mins followed by NADPH addition measured up to 45 mins by LC-MS/MS analysis; type: ADME, Microsome; conditions: read-out: CLH
How it was run: (§4)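 Intrinsic and predicted hepatic clearance derived from liver microsome incubations.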

[6] = Fraction unbound in human plasma after 4 hrs by equilibrium dialysis method; type: ADME, cell-free
[7] = target: Metabotropic glutamate receptor 4 (Rattus norvegicus, UniProt P31423); assay: Positive allosteric modulation of rat mGlu4 receptor expressed in HEK cells co-expressing GIRK1/2 assessed as increase in glutamate-induced thallium flux preincubated for 140 secs followed by glutamate addition and measured after 2.5 mins by FluoZin-2-AM dye based fluorescence assay; type: cell-based; how it was run: as §3
Metabotropic glutamate receptor 4 (Rattus norvegicus, UniProt P31423), sequence (P31423 whole entry): as above

[8] = Plasma concentration in rat administered as iv cassette dose; type: ADME, organism-based; conditions: in vivo; how it was run: as §1
[9] = Intrinsic clearance in human liver microsomes at 1 uM preincubated for 5 mins followed by NADPH addition measured up to 45 mins by LC-MS/MS analysis; type: ADME, Microsome; conditions: read-out: CLH; how it was run: as §4
[10] = Fraction unbound in rat plasma after 4 hrs by equilibrium dialysis method; type: ADME, cell-free
[11] = target: T1, Metabotropic glutamate receptor 4 (Homo sapiens, UniProt Q14833); assay: (§5) Positive allosteric modulation of human mGlu4 receptor expressed in CHO cells co-expressing Gqi5 assessed as increase in glutamate-induced calcium mobilization preincubated for 142 secs followed by EC20 glutamate addition and measured after 147 secs by Fluo-4-AM dye based fluorescence assay relative to control; type: functional, cell-based
T1 sequence (Q14833 whole entry): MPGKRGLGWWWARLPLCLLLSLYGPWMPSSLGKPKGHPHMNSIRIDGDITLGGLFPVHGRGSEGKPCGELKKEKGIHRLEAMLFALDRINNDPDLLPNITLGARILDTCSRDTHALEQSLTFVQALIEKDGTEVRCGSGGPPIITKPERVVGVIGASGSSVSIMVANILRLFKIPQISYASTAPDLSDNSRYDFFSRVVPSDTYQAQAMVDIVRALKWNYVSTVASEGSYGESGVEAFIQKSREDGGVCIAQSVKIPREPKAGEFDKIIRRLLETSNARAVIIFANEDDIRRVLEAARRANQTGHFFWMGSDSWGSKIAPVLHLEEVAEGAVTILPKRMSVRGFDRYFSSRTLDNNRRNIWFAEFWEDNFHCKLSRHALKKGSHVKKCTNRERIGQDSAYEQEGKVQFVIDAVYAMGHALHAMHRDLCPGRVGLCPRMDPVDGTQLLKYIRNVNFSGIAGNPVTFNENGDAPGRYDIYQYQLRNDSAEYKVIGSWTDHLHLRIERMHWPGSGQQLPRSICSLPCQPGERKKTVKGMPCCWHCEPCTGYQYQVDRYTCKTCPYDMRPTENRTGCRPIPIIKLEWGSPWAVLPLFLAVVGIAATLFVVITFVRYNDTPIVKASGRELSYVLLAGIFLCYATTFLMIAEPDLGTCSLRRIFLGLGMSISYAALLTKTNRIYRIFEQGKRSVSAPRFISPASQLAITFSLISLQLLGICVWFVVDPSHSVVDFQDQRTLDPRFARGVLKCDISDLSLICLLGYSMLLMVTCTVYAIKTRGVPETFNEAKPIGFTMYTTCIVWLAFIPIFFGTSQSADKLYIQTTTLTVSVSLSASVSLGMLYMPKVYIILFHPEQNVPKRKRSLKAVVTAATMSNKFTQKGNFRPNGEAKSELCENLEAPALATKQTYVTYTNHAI
How it was run: (§6)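 CHO cells expressing human mGlu4 and Gqi5, plated at 30,000 cells/well and grown overnight at 37 °C, 5% CO2. Cells were loaded with 1 μM Fluo-4 AM for 45 min at 37 °C in HBSS/20 mM HEPES/2.5 mM probenecid. Compounds were run as 10-point, 1:3 dilution series. After 142 s, EC20 glutamate was added; 147 s later, EC80 glutamate. Fluorescence was normalized to the maximal glutamate response. EC50 and %Glu Max were fitted by four-parameter logistic, with maximum normalized to PHCCC.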

[12] = Half life in rat administered as iv cassette dose; type: ADME, organism-based; conditions: in vivo; how it was run: as §2
Cytochrome P450 1A2 = target: T2, Cytochrome P450 1A2 (Homo sapiens, UniProt P05177); assay: Inhibition of CYP1A2 in human liver microsomes using phenacetin as substrate preincubated for 15 mins followed by substrate addition and measured after 8 mins by LC-MS/MS analysis; type: ADME
T2 sequence (P05177 whole entry): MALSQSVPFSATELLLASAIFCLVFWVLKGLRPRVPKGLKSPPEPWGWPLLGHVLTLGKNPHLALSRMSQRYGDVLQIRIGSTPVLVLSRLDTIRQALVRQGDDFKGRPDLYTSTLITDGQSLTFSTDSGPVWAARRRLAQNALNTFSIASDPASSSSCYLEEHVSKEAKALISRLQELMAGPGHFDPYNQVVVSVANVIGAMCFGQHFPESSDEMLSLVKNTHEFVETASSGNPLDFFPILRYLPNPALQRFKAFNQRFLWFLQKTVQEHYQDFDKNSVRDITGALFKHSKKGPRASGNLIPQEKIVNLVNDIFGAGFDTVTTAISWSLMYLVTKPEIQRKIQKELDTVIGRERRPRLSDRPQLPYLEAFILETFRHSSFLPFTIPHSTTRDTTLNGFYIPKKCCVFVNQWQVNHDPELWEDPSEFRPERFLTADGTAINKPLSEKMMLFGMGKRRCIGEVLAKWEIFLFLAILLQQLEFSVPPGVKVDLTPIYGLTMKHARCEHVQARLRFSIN
How it was run: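 IC50 for CYP1A2 inhibition determined in human liver microsomes using specific probe substrate-metabolite pairs.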

[13] = target: T1, Metabotropic glutamate receptor 4; assay: as §5, with “subsequent EC80 glutamate addition” for “measured”, “assay” for “assay relative to control”; type: functional, cell-based; how it was run: as §6
Rattus norvegicus = assay: Reversal of haloperidol-induced catalepsy in Sprague-Dawley rat assessed as decrease in latency to remove forepaws from bar at 10 mg/kg, po administered 30 mins prior to test; type: functional, organism-based
How it was run: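 Male Sprague-Dawley rats were randomized and given haloperidol 0.75 mg/kg i.p., then 60 min in home cage. Vehicle or compound (10 mg/kg) was given orally 30 min before catalepsy testing, N = 11–12 rats/group. Data analyzed by one-way ANOVA with Dunnett's test versus vehicle + haloperidol.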

[14] = MRT in rat administered as iv cassette dose; type: ADME, organism-based; conditions: in vivo; how it was run: as §2
[15] = target: T3, AhR (read out as CYP1A2 induction) (Homo sapiens, UniProt P35869); assay: Activation of AhR (unknown origin) assessed as CYP1A2 induction relative to control; type: ADME
T3 sequence (P35869 whole entry): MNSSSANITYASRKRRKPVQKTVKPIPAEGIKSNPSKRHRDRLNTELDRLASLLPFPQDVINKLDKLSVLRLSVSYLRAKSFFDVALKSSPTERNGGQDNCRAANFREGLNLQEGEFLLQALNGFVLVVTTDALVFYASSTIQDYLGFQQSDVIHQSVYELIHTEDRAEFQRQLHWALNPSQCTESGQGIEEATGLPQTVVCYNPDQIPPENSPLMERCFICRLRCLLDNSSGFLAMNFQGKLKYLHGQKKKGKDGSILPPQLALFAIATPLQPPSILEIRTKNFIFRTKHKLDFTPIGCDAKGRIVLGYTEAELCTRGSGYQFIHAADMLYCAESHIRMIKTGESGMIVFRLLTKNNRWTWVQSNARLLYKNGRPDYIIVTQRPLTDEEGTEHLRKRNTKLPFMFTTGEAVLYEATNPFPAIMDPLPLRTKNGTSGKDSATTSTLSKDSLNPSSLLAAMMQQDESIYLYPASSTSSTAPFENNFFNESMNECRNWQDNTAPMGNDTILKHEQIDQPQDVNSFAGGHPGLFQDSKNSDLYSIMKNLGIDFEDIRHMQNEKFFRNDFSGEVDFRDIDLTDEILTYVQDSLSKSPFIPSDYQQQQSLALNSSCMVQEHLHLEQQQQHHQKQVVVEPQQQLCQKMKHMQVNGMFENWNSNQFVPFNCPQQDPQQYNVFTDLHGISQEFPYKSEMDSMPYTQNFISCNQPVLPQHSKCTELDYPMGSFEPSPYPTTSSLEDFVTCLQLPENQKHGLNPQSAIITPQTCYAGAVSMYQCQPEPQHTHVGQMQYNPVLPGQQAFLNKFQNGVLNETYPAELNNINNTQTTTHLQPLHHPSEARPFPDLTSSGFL

[16] = Volume of distribution at steady state in rat administered as iv cassette dose; type: ADME, organism-based; conditions: in vivo, read-out: Vdss; how it was run: as §2

| Drug uptake [1] | Kp ([2]; brain and plasma, read-out: Kp) | clearance [3] | %max [4] | CLint scaled at 1 µM [5] | fraction unbound at 4 h [6] | EC50 [7] | Cp [8] | CLint scaled at 1 µM [9] | fraction unbound at 4 h [10] | %max [11] | half-life [12] | IC50 (Cytochrome P450 1A2) | EC50 [13] | MRT [14] | Emax [15] | Vd [16] | Drug uptake ([1]; BLD = below limit of detection) | Kp ([2]; brain, BLD = below limit of detection) | SMILES | Activity (Rattus norvegicus) |
| --- | --- | --- | --- | --- | --- | --- | --- | --- | --- | --- | --- | --- | --- | --- | --- | --- | --- | --- | --- | --- |
| 145 ng/g | 1.2 | 23.2 mL/min/kg | 102% | 281 mL/min/kg | 0.013 | 518 nM | 117 ng/mL | 42.3 mL/min/kg | 0.008 | 85.5% | 45.9 min | 3000 nM | 514 nM |  |  |  |  |  | c1cnc2c(Nc3ccc4c(C5CCCC5)noc4c3)n[nH]c2n1 |  |
| 35.5 ng/g | 0.14 |  | 103% | 393 mL/min/kg | 0.021 | 139 nM | 249 ng/mL | 54 mL/min/kg | 0.029 | 71% |  | > 30000 nM | 52.4 nM |  |  |  |  |  | O=C(c1nsc2cc(Nc3n[nH]c4cccnc34)ccc12)N1CCC(F)(F)CC1 |  |
|  |  |  |  |  |  |  |  |  |  |  |  |  |  |  |  |  |  |  | Fc1ccc(Nc2n[nH]c3cccnc23)cc1Cl | Active |
|  |  | 64.6 mL/min/kg | 111% | 33.4 mL/min/kg | 0.054 | 123 nM |  | 24.2 mL/min/kg | 0.076 | 80.6% | 54.8 min | < 100 nM | 1570 nM | 31.6 min | > 50% | 2 L/kg |  |  | Cc1noc2ccc(Nc3n[nH]c4cc(F)cnc34)cc12 |  |
|  |  | 81.1 mL/min/kg | 114% | 66.4 mL/min/kg | 0.029 | 53 nM |  | 31.1 mL/min/kg | 0.05 | 77.7% | 31.2 min | < 100 nM | 274 nM | 38.4 min | > 50% | 3.1 L/kg |  |  | Cc1noc2c(F)cc(Nc3n[nH]c4cccnc34)cc12 |  |
|  |  | 24.3 mL/min/kg | 127% | 3 mL/min/kg | 0.066 | 65 nM |  | 114 mL/min/kg | 0.064 | 85.4% | 28.6 min | 200 nM | 137 nM | 37.2 min | > 50% | 0.9 L/kg |  |  | Cc1noc2ccc(Nc3n[nH]c4nccnc34)cc12 |  |
|  |  | 38 mL/min/kg | 108% | 30.1 mL/min/kg | 0.066 | 209 nM |  | 81.4 mL/min/kg | 0.079 | 81.9% | 107 min | 700 nM | 227 nM | 60.6 min | > 50% | 2.5 L/kg |  |  | Cc1noc2ccc(Nc3n[nH]c4ncccc34)cc12 |  |
|  |  | 30.5 mL/min/kg | 114% | 110 mL/min/kg | 0.028 | 169 nM |  | 50.2 mL/min/kg | 0.033 | 74.7% | 34.7 min | < 100 nM | 122 nM | 38 min | > 50% | 1.2 L/kg |  |  | Cc1noc2c(F)cc(Nc3n[nH]c4ncccc34)cc12 |  |
| 55.6 ng/g | 0.08 |  | 86.6% | 8.3 mL/min/kg | 0.004 | 82.2 nM | 690 ng/mL | 2.6 mL/min/kg | 0.007 | 68.1% |  | > 30000 nM | 26 nM |  |  |  |  |  | O=C(NC1CC(F)(F)C1)c1nsc2cc(Nc3n[nH]c4nccnc34)ccc12 |  |
|  |  |  |  | 2940 mL/min/kg | 0.006 |  | 511 ng/mL | 298 mL/min/kg | < 0.001 | 76.7% |  |  | 68.1 nM |  |  |  | Bld | Bld | CN(C(=O)c1nsc2cc(Nc3n[nH]c4cccnc34)ccc12)C1CC(F)(F)C1 |  |
